Our source for the IC50 and Activity values is ChEMBL document CHEMBL1139704, “Discovery of potent inhibitors of pseudomonal quorum sensing via pharmacophore modeling and in silico screening” (Bioorg Med Chem Lett, 2006).

Activity calls are given as the source filed them. No cut-off for these calls is given here.

Common to all, as to assay type: functional, organism-based
Test [1] deals with Pseudomonas aeruginosa. The test is described as follows: Inhibition of pyocyanin production in Pseudomonas aeruginosa. The procedure, abridged: (§1)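 Overnight nutrient broth cultures were pelleted, resuspended, grown to mid-log phase (OD600 0.3–0.5), and diluted to OD600 0.05. Cultures were exposed to compound in water at 50.00, 25.00, 10.00, 5.00, 2.50, 1.00, 0.10, 0.001 or zero final concentration, shaken 18 h at 37 C. Viable cells were counted, and the pellet OD600 was used to normalise pigment per bacterial OD unit.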

The test system of test [2] is Pseudomonas aeruginosa. The test can be described thus: Inhibition of pyoverdin production in Pseudomonas aeruginosa. The procedure, abridged:
as §1

Test [3] has as its system Pseudomonas aeruginosa. The test is described as follows: Inhibition of pyocyanin production in Pseudomonas aeruginosa ATCC 9027. Summed up:
as §1

Test [4] concerns Pseudomonas aeruginosa. The test is described as follows: Inhibition of pyoverdin production in Pseudomonas aeruginosa ATCC 9027. Summed up: as §1

In the case of PHENYL MERCURIC NITRATE, the IC50 is 3020 nM in the test with Pseudomonas aeruginosa [1], 3160 nM with Pseudomonas aeruginosa [2], 3240 nM in the test on Pseudomonas aeruginosa [3] and 3980 nM in the test on Pseudomonas aeruginosa [4].

As for THIMEROSAL, the IC50 in the test with Pseudomonas aeruginosa [1] is 708 nM; in the test with Pseudomonas aeruginosa [2], 603 nM; with Pseudomonas aeruginosa [3], 3160 nM; in the test on Pseudomonas aeruginosa [4], 3170 nM.

Take “triethylplumbyl 4-methylbenzenesulfonate”: the IC50 amounted to 282 nM in the test with Pseudomonas aeruginosa [1], 355 nM in the test on Pseudomonas aeruginosa [2], 158 nM in the test with Pseudomonas aeruginosa [3] and 794 nM in the test with Pseudomonas aeruginosa [4].

For `CCOP(=O)(OCC)O/N=C(/C)c1cccc(C)c1`, the outcome in the test on Pseudomonas aeruginosa [1] and in the test on Pseudomonas aeruginosa [2] was inactive.
